1 molecule from ChEMBL document CHEMBL4342493, “Design and Optimization of 3'-(Imidazo[1,2-a]pyrazin-3-yl)-[1,1'-biphenyl]-3-carboxamides as Selective DDR1 Inhibitors” (ACS Med Chem Lett, 2020) can be followed below.

Experiment [1] addresses Dual specificity protein kinase CLK4 (Homo sapiens, UniProt Q9HAZ1). Nature of the experiment: Binding affinity to wild-type human partial length CLK4 (R135 to K481 residues) expressed in bacterial expression system after 1 hr by Kinomescan method. In a few lines: (§1)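 KINOMEscan binding; Kd determined for DDR1 and the off-target kinases DDR2, CAMK1D, CLK4 and TTK.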
Experiment [2] addresses T1, Dual specificity protein kinase TTK (Homo sapiens) (UniProt P33981).
T1 sequence (whole entry): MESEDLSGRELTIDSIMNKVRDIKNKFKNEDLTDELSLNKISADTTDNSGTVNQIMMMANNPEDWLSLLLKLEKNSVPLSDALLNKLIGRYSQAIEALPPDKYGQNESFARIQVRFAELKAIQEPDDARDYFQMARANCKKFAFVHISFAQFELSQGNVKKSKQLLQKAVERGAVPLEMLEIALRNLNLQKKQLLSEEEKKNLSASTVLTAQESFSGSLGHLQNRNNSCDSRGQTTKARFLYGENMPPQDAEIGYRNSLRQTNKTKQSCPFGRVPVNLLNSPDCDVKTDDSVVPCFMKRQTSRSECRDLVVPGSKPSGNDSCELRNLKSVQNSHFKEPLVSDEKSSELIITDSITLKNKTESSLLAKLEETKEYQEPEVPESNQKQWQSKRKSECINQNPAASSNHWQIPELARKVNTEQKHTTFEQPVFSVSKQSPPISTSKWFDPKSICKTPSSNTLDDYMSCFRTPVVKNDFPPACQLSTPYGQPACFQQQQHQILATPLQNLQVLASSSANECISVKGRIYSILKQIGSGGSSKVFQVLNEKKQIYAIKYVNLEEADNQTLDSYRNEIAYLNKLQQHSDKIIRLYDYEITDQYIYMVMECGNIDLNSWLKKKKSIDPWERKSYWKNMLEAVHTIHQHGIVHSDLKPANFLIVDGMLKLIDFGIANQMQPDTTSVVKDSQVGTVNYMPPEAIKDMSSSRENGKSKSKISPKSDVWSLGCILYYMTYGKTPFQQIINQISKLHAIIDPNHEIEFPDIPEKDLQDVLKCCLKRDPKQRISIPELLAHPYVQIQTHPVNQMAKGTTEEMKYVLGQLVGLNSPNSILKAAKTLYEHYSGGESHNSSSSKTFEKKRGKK
The experiment in a line: Inhibition of wild-type human partial length TTK (N505 to V798 residues) expressed in bacterial expression system assessed as enzyme residual activity at 200 nM after 1 hr by Kinomescan method relative to control.

The species named for the next experiment is Homo sapiens. The experiment in a line: Selectivity index, ratio of IC50 for human recombinant full length His-tagged Bcr-Abl expressed in baculovirus expression system using tyrosine-2 peptide as substrate after 1 hr in presence of […] ATP by FRET based Z'-LYTE assay to IC50 for recombinant human GST-tagged DDR1 catalytic domain (440 to 876 residues) expressed in baculovirus expression system using Fluorescein-poly GAT as substrate incubated for 1 hr in presence of ATP by LanthaScreen Eu kinase assay. The gist of the method: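 Ratio of Bcr-Abl IC50 to DDR1 IC50. Bcr-Abl was measured by FRET-based Z′-Lyte assay and DDR1 by LanthaScreen Eu kinase assay. Each IC50 is the mean of three independent experiments, with variation <20%.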
On the technique in general: TR-FRET usually uses a lanthanide donor and a delayed reading to cut background.

Experiment [3] relates to NCI-H1299. Nature of the experiment: Antimigratory activity against human H1299 cells assessed as reduction in wound closure at 1.25 uM after 24 hrs by bright field microscopic based wound healing assay relative to control. It is filed as functional. As to conditions: NCI-H1299, 24 h. In a few lines: (§2)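 Wound healing (scratch) migration assay in H1299 cells at 1.25, 2.5 and 5.0 μM; wound closure compared with blank control groups.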

A further experiment deals with Bcr/Abl fusion protein (Homo sapiens, UniProt P00519). The experiment in a line: Inhibition of human recombinant full length His-tagged Bcr-Abl expressed in baculovirus expression system using tyrosine-2 peptide as substrate after 1 hr in presence of […] ATP by FRET based Z'-LYTE assay. The gist of the method: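 FRET-based Z′-Lyte kinase assay for Bcr-Abl; IC50 values are means of three independent experiments, variations <20%.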
Bcr/Abl fusion protein, sequence (P00519 whole entry, the tested form may be a part): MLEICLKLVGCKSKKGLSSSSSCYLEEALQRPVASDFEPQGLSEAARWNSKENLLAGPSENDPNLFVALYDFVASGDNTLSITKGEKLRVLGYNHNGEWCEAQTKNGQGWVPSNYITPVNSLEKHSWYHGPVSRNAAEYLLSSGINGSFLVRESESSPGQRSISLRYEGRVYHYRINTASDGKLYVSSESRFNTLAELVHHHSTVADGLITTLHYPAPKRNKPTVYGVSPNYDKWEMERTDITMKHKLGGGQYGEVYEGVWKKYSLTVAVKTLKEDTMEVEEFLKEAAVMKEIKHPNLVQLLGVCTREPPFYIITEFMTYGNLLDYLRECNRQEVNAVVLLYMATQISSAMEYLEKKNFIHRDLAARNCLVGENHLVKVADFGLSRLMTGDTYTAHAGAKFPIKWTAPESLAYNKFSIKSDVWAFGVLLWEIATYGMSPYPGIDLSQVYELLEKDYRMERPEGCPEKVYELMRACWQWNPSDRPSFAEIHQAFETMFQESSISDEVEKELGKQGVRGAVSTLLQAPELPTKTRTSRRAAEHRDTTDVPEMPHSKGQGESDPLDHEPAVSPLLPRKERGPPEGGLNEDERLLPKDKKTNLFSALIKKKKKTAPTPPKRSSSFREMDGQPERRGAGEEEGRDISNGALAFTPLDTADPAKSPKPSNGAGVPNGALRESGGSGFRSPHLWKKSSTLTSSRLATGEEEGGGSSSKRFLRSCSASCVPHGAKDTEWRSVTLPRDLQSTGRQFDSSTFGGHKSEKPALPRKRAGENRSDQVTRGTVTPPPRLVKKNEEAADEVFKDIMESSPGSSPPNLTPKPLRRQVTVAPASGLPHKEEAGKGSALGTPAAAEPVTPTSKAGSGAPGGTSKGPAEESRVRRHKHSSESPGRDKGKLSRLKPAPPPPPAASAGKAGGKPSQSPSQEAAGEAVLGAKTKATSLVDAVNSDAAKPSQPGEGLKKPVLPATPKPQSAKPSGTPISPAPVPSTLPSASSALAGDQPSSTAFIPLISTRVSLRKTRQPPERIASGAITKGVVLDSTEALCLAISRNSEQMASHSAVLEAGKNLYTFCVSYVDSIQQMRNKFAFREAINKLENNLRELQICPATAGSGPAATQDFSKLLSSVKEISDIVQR
Bcr/Abl fusion protein, sequence (P11274 whole entry, further chain, the tested form may be a part): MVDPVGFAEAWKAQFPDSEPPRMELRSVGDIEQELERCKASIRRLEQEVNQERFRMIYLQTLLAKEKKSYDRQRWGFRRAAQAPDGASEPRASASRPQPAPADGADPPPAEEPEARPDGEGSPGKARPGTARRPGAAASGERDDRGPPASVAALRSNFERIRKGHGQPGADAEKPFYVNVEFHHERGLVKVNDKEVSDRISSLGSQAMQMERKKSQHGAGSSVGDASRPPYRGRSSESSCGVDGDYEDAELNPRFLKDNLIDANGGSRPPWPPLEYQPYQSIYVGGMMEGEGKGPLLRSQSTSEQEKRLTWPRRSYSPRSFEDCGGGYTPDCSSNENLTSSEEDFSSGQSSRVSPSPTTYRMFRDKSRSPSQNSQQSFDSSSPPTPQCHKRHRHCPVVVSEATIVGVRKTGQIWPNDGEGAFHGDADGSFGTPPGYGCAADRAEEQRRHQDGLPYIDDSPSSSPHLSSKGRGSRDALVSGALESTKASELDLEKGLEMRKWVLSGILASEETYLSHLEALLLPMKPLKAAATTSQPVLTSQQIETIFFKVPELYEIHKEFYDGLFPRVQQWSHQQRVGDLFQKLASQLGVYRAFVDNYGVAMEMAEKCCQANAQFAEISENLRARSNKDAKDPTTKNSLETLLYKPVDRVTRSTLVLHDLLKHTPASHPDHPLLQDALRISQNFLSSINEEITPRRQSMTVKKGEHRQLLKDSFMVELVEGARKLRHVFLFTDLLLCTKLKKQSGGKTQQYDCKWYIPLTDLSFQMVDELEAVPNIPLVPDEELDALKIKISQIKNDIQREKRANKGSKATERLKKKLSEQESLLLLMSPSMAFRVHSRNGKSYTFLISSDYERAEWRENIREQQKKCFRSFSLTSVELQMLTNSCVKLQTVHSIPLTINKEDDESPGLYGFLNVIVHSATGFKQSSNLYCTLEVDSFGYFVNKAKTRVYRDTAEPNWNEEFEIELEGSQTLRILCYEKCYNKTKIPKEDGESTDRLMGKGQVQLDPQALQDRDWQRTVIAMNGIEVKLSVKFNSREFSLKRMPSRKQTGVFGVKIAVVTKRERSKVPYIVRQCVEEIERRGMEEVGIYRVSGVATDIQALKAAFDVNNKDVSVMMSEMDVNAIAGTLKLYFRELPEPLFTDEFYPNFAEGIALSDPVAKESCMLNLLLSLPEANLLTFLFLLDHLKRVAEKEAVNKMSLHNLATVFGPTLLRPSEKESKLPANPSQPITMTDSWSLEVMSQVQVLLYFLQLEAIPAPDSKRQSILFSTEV

Experiment [4] has as its target Epithelial discoidin domain-containing receptor 1 (Homo sapiens, UniProt Q08345). The experiment in a line: Binding affinity to wild type human partial length DDR1 (R565 to V876 residues) expressed in bacterial expression system after 1 hr by Kinomescan method. In a few lines: as §1
The subject of experiment [5] is NCI-H1299. Nature of the experiment: Antimigratory activity against human H1299 cells assessed as reduction in wound closure at 2.5 uM after 24 hrs by bright field microscopic based wound healing assay relative to control. Particulars: NCI-H1299, 24 h. Type of experiment: functional. In a few lines: as §2
For experiment [6], the target named is T2, Discoidin domain-containing receptor 2 (Homo sapiens, UniProt Q16832).
T2 sequence (Q16832 whole entry): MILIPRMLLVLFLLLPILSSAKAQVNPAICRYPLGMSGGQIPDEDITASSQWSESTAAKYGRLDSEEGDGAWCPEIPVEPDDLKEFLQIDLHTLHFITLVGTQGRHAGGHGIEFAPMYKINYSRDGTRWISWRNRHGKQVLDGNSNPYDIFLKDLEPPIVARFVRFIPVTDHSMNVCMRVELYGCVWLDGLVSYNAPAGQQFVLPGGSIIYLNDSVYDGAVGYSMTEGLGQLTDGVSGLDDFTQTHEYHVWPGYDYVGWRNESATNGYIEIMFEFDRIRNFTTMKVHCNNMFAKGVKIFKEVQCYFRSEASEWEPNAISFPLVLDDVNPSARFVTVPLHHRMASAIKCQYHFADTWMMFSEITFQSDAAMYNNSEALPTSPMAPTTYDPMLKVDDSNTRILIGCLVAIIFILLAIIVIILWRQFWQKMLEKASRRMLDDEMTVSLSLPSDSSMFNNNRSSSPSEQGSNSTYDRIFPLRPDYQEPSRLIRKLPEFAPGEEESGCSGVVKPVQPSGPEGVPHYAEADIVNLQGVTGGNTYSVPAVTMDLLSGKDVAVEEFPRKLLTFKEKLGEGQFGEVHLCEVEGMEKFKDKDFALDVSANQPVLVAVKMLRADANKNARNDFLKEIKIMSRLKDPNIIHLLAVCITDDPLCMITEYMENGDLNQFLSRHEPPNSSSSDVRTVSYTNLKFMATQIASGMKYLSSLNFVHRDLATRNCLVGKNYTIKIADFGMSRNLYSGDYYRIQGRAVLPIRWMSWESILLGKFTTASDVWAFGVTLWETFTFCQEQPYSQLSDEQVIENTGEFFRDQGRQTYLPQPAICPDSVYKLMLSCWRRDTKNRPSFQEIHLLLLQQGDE
Nature of the experiment: Binding affinity to wild type human partial length DDR2 (V555 to E855 residues) expressed in mammalian expression system after 1 hr by Kinomescan method. In a few lines:
as §1

In experiment [7] the target is T3, Dual specificity protein kinase TTK (Homo sapiens, UniProt P33981).
T3 sequence (P33981 whole entry): T1 sequence (whole entry)
The experiment in a line: Binding affinity to wild-type human partial length TTK (N505 to V798 residues) expressed in bacterial expression system after 1 hr by Kinomescan method. In a few lines: as §1

Experiment [8] concerns NCI-H1299. Nature of the experiment: Antiinvasive activity against human H1299 cells at 5 uM after 24 hrs by crystal violet staining based transwell assay relative to control. Type of experiment: functional. As to conditions: NCI-H1299, 24 h. In a few lines:
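H1299 NSCLC cells; transwell invasion assay over 24 h with compound at 1.25, 2.5 and 5.0 μM; invasion expressed relative to blank control.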

Dual specificity protein kinase CLK4, sequence (Q9HAZ1 whole entry, the tested form may be a part): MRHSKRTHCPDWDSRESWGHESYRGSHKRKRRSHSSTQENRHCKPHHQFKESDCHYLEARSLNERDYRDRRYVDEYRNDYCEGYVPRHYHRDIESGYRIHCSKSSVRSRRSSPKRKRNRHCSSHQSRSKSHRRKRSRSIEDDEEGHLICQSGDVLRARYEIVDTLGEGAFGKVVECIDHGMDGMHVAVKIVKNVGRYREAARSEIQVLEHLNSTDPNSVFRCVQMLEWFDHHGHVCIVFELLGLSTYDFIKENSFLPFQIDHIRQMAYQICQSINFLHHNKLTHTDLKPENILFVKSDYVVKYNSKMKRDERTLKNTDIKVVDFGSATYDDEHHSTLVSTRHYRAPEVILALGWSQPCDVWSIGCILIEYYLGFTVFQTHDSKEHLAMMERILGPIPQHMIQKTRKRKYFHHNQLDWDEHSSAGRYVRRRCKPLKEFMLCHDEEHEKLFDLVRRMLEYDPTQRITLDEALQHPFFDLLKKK
Epithelial discoidin domain-containing receptor 1, sequence (Q08345 whole entry, the tested form may be a part): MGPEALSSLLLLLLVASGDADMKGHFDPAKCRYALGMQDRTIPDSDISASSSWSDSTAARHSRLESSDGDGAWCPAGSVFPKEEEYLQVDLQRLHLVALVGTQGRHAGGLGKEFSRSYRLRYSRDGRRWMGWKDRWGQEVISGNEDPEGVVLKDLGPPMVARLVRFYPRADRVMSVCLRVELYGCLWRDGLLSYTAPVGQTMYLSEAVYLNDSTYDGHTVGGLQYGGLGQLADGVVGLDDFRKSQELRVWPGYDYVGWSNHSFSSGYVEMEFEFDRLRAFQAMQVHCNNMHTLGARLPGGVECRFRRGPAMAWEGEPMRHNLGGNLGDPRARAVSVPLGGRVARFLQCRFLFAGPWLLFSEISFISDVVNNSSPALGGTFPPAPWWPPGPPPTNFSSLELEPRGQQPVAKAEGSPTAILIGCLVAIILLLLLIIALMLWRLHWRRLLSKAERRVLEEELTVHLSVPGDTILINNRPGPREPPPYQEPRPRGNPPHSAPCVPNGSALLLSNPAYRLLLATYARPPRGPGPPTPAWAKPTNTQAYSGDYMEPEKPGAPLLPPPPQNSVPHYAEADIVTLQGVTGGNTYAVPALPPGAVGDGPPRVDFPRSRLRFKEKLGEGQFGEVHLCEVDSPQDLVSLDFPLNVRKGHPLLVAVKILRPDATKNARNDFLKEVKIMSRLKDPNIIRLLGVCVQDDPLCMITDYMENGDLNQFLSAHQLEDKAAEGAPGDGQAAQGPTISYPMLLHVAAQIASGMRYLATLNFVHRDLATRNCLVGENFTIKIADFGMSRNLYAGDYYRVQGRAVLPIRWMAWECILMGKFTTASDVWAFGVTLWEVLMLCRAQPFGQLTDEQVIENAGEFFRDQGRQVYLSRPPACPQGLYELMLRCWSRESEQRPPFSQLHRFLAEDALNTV

One may read the Kd as the equilibrium constant for the complex coming apart. A higher Kd goes with a looser complex. The inhibition is the change of the read-out against control, counted positive when it falls. One may read the IC50 as the midpoint of a concentration-inhibition curve. `CCc1ccc(C(=O)Nc2cc(F)cc(C(F)(F)F)c2)cc1-c1cc(C)cc(-c2cnc3cnccn23)c1`: the Kd in experiment [1] is greater than 1000 nM; in [4], 7.8 nM; in [6] it was 86 nM; in experiment [7], greater than 1000 nM. Further, the Activity in [2] came out at 0%. In the experiment filed under Homo sapiens, the Ratio IC50 was determined as 420. Also, the inhibition at 1.25 µM with NCI-H1299 [3] was found to be 40%. The IC50 at Bcr/Abl fusion protein is greater than 10000 nM. The inhibition at 2.5 µM with NCI-H1299 [5] is 60%. Further, testing at 5 µM in the experiment with NCI-H1299 [8] gave an inhibition of 71%.
